Measured values published in ChEMBL document CHEMBL3352599, “Radiosynthesis and biological evaluation of a novel enoyl-ACP reductase inhibitor for Staphylococcus aureus” (Eur J Med Chem, 2014).

What was measured:
[1] = Drug uptake in healthy thigh of Swiss Webster thigh infected mouse model infected with methicillin-resistant Staphylococcus aureus BAA1762 at 3.7 MBq, iv after 15 mins; assay type: ADME, organism-based, Thigh muscle; details: in vivo, 0.25 h
How it was run: (§1)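 Neutropenic mice (ip cyclophosphamide) given 5×10^5 MRSA cells into the left thigh muscle. [11C]-label given into the lateral tail vein in ethanol/saline (1/3) under isoflurane, then mice recovered and moved freely. Killed by cervical dislocation; muscle from both thighs and blood collected, weighed and well-counted. Reported as %ID/g, mean ± SD, n=3.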

[2] = Drug uptake in healthy thigh of Swiss Webster thigh infected mouse model infected with methicillin-resistant Staphylococcus aureus BAA1762 at 3.7 MBq, iv after 30 mins; assay type: ADME, organism-based, Thigh muscle; details: in vivo, 0.5 h; how it was run: as §1
[3] = Drug uptake in healthy thigh of Swiss Webster thigh infected mouse model infected with methicillin-resistant Staphylococcus aureus BAA1762 at 3.7 MBq, iv after 45 mins; assay type: ADME, organism-based, Thigh muscle; details: in vivo, 0.75 h; how it was run: as §1
[4] = Drug uptake in healthy thigh of Swiss Webster thigh infected mouse model infected with methicillin-resistant Staphylococcus aureus BAA1762 at 3.7 MBq, iv after 60 mins; assay type: ADME, organism-based, Thigh muscle; details: in vivo, 1 h; how it was run: as §1
[5] = Drug uptake in infected thigh of Swiss Webster thigh infected mouse model infected with methicillin-resistant Staphylococcus aureus BAA1762 at 3.7 MBq, iv after 15 mins; assay type: ADME, organism-based, Thigh muscle; details: in vivo, 0.25 h; how it was run: as §1
[6] = Drug uptake in infected thigh of Swiss Webster thigh infected mouse model infected with methicillin-resistant Staphylococcus aureus BAA1762 at 3.7 MBq, iv after 30 mins; assay type: ADME, organism-based, Thigh muscle; details: in vivo, 0.5 h; how it was run: as §1
[7] = Drug uptake in infected thigh of Swiss Webster thigh infected mouse model infected with methicillin-resistant Staphylococcus aureus BAA1762 at 3.7 MBq, iv after 45 mins; assay type: ADME, organism-based, Thigh muscle; details: in vivo, 0.75 h; how it was run: as §1
[8] = Drug uptake in infected thigh of Swiss Webster thigh infected mouse model infected with methicillin-resistant Staphylococcus aureus BAA1762 at 3.7 MBq, iv after 60 mins; assay type: ADME, organism-based, Thigh muscle; details: in vivo, 1 h; how it was run: as §1
[9] = system: Blood; assay: Drug uptake in blood of Swiss Webster thigh infected mouse model infected with methicillin-resistant Staphylococcus aureus BAA1762 at 3.7 MBq, iv after 15 mins; assay type: ADME, organism-based; details: in vivo, 0.25 h; how it was run: as §1
[10] = system: Blood; assay: Drug uptake in blood of Swiss Webster thigh infected mouse model infected with methicillin-resistant Staphylococcus aureus BAA1762 at 3.7 MBq, iv after 30 mins; assay type: ADME, organism-based; details: in vivo, 0.5 h; how it was run: as §1
[11] = system: Blood; assay: Drug uptake in blood of Swiss Webster thigh infected mouse model infected with methicillin-resistant Staphylococcus aureus BAA1762 at 3.7 MBq, iv after 45 mins; assay type: ADME, organism-based; details: in vivo, 0.75 h; how it was run: as §1
[12] = system: Blood; assay: Drug uptake in blood of Swiss Webster thigh infected mouse model infected with methicillin-resistant Staphylococcus aureus BAA1762 at 3.7 MBq, iv after 60 mins; assay type: ADME, organism-based; details: in vivo, 1 h; how it was run: as §1
[13] = system: Spleen; assay: Drug uptake in spleen of healthy Swiss Webster mouse at 3.7 MBq, iv after 20 mins; assay type: ADME, organism-based; details: in vivo
How it was run: (§2)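 Uninfected control mice. [11C]-label given into the lateral tail vein in ethanol/saline (1/3) under isoflurane, then mice recovered and moved freely. Killed by cervical dislocation; blood taken by cardiac puncture, spleen, lung, liver and kidney excised, weighed and well-counted. Reported as %ID/g, mean ± SD, n=3.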

[14] = system: Spleen; assay: Drug uptake in spleen of healthy Swiss Webster mouse at 3.7 MBq, iv after 40 mins; assay type: ADME, organism-based; details: in vivo; how it was run: as §2
[15] = system: Spleen; assay: Drug uptake in spleen of healthy Swiss Webster mouse at 3.7 MBq, iv after 60 mins; assay type: ADME, organism-based; details: in vivo, 1 h; how it was run: as §2
[16] = system: Lung; assay: Drug uptake in lung of healthy Swiss Webster mouse at 3.7 MBq, iv after 20 mins; assay type: ADME, organism-based; details: in vivo; how it was run: as §2
[17] = system: Lung; assay: Drug uptake in lung of healthy Swiss Webster mouse at 3.7 MBq, iv after 40 mins; assay type: ADME, organism-based; details: in vivo; how it was run: as §2
[18] = system: Lung; assay: Drug uptake in lung of healthy Swiss Webster mouse at 3.7 MBq, iv after 60 mins; assay type: ADME, organism-based; details: in vivo, 1 h; how it was run: as §2
[19] = system: Liver; assay: Drug uptake in liver of healthy Swiss Webster mouse at 3.7 MBq, iv after 20 mins; assay type: ADME, organism-based; details: in vivo; how it was run: as §2
[20] = system: Liver; assay: Drug uptake in liver of healthy Swiss Webster mouse at 3.7 MBq, iv after 40 mins; assay type: ADME, organism-based; details: in vivo; how it was run: as §2
[21] = system: Liver; assay: Drug uptake in liver of healthy Swiss Webster mouse at 3.7 MBq, iv after 60 mins; assay type: ADME, organism-based; details: in vivo, 1 h; how it was run: as §2
[22] = system: Kidney; assay: Drug uptake in kidney of healthy Swiss Webster mouse at 3.7 MBq, iv after 20 mins; assay type: ADME, organism-based; details: in vivo; how it was run: as §2
[23] = system: Kidney; assay: Drug uptake in kidney of healthy Swiss Webster mouse at 3.7 MBq, iv after 40 mins; assay type: ADME, organism-based; details: in vivo; how it was run: as §2
[24] = system: Kidney; assay: Drug uptake in kidney of healthy Swiss Webster mouse at 3.7 MBq, iv after 60 mins; assay type: ADME, organism-based; details: in vivo, 1 h; how it was run: as §2
[25] = system: Blood; assay: Drug uptake in blood of healthy Swiss Webster mouse at 3.7 MBq, iv after 20 mins; assay type: ADME, organism-based; details: in vivo; how it was run: as §2
[26] = system: Blood; assay: Drug uptake in blood of healthy Swiss Webster mouse at 3.7 MBq, iv after 40 mins; assay type: ADME, organism-based; details: in vivo; how it was run: as §2
[27] = system: Blood; assay: Drug uptake in blood of healthy Swiss Webster mouse at 3.7 MBq, iv after 60 mins; assay type: ADME, organism-based; details: in vivo, 1 h; how it was run: as §2
[28] = system: Spleen; assay: Drug uptake in spleen of Swiss Webster systemic infected mouse model infected with methicillin-resistant Staphylococcus aureus BAA1762 at 3.7 MBq, iv after 20 mins; assay type: ADME, organism-based; details: in vivo
How it was run: (§3)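 Neutropenic mice (ip cyclophosphamide) infected ip with 2×10^7 MRSA cells. [11C]-label given into the lateral tail vein in ethanol/saline (1/3) under isoflurane, then mice recovered and moved freely. Killed by cervical dislocation; blood taken by cardiac puncture, organs excised, weighed and well-counted. Reported as %ID/g, mean ± SD, n=3.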

[29] = system: Spleen; assay: Drug uptake in spleen of Swiss Webster systemic infected mouse model infected with methicillin-resistant Staphylococcus aureus BAA1762 at 3.7 MBq, iv after 40 mins; assay type: ADME, organism-based; details: in vivo; how it was run: as §3
[30] = system: Spleen; assay: Drug uptake in spleen of Swiss Webster systemic infected mouse model infected with methicillin-resistant Staphylococcus aureus BAA1762 at 3.7 MBq, iv after 60 mins; assay type: ADME, organism-based; details: in vivo, 1 h; how it was run: as §3
[31] = system: Lung; assay: Drug uptake in lung of Swiss Webster systemic infected mouse model infected with methicillin-resistant Staphylococcus aureus BAA1762 at 3.7 MBq, iv after 20 mins; assay type: ADME, organism-based; details: in vivo; how it was run: as §3
[32] = system: Lung; assay: Drug uptake in lung of Swiss Webster systemic infected mouse model infected with methicillin-resistant Staphylococcus aureus BAA1762 at 3.7 MBq, iv after 40 mins; assay type: ADME, organism-based; details: in vivo; how it was run: as §3
[33] = system: Lung; assay: Drug uptake in lung of Swiss Webster systemic infected mouse model infected with methicillin-resistant Staphylococcus aureus BAA1762 at 3.7 MBq, iv after 60 mins; assay type: ADME, organism-based; details: in vivo, 1 h; how it was run: as §3
[34] = system: Liver; assay: Drug uptake in liver of Swiss Webster systemic infected mouse model infected with methicillin-resistant Staphylococcus aureus BAA1762 at 3.7 MBq, iv after 20 mins; assay type: ADME, organism-based; details: in vivo; how it was run: as §3
[35] = system: Liver; assay: Drug uptake in liver of Swiss Webster systemic infected mouse model infected with methicillin-resistant Staphylococcus aureus BAA1762 at 3.7 MBq, iv after 40 mins; assay type: ADME, organism-based; details: in vivo; how it was run: as §3
[36] = system: Liver; assay: Drug uptake in liver of Swiss Webster systemic infected mouse model infected with methicillin-resistant Staphylococcus aureus BAA1762 at 3.7 MBq, iv after 60 mins; assay type: ADME, organism-based; details: in vivo, 1 h; how it was run: as §3
[37] = system: Kidney; assay: Drug uptake in kidney of Swiss Webster systemic infected mouse model infected with methicillin-resistant Staphylococcus aureus BAA1762 at 3.7 MBq, iv after 20 mins; assay type: ADME, organism-based; details: in vivo; how it was run: as §3
[38] = system: Kidney; assay: Drug uptake in kidney of Swiss Webster systemic infected mouse model infected with methicillin-resistant Staphylococcus aureus BAA1762 at 3.7 MBq, iv after 40 mins; assay type: ADME, organism-based; details: in vivo; how it was run: as §3
[39] = system: Kidney; assay: Drug uptake in kidney of Swiss Webster systemic infected mouse model infected with methicillin-resistant Staphylococcus aureus BAA1762 at 3.7 MBq, iv after 60 mins; assay type: ADME, organism-based; details: in vivo, 1 h; how it was run: as §3
[40] = system: Blood; assay: Drug uptake in blood of Swiss Webster systemic infected mouse model infected with methicillin-resistant Staphylococcus aureus BAA1762 at 3.7 MBq, iv after 20 mins; assay type: ADME, organism-based; details: in vivo; how it was run: as §3
[41] = system: Blood; assay: Drug uptake in blood of Swiss Webster systemic infected mouse model infected with methicillin-resistant Staphylococcus aureus BAA1762 at 3.7 MBq, iv after 40 mins; assay type: ADME, organism-based; details: in vivo; how it was run: as §3
[42] = system: Blood; assay: Drug uptake in blood of Swiss Webster systemic infected mouse model infected with methicillin-resistant Staphylococcus aureus BAA1762 at 3.7 MBq, iv after 60 mins; assay type: ADME, organism-based; details: in vivo, 1 h; how it was run: as §3

SMILES: CCCCCCc1ccc(Oc2ccccc2[11C]#N)c(O)c1
- Drug uptake [1]: 0.98 %ID/cc
- Drug uptake [2]: 0.63 %ID/cc
- Drug uptake [3]: 0.42 %ID/cc
- Drug uptake [4]: 0.33 %ID/cc
- Drug uptake [5]: 0.89 %ID/cc
- Drug uptake [6]: 0.54 %ID/cc
- Drug uptake [7]: 0.38 %ID/cc
- Drug uptake [8]: 0.34 %ID/cc
- Drug uptake [9]: 0.72 %ID/cc
- Drug uptake [10]: 0.42 %ID/cc
- Drug uptake [11]: 0.28 %ID/cc
- Drug uptake [12]: 0.26 %ID/cc
- Drug uptake [13]: 0.67 %ID/cc
- Drug uptake [14]: 0.37 %ID/cc
- Drug uptake [15]: 0.19 %ID/cc
- Drug uptake [16]: 3.19 %ID/cc
- Drug uptake [17]: 1.75 %ID/cc
- Drug uptake [18]: 1.32 %ID/cc
- Drug uptake [19]: 11.79 %ID/cc
- Drug uptake [20]: 9.69 %ID/cc
- Drug uptake [21]: 6.91 %ID/cc
- Drug uptake [22]: 2.22 %ID/cc
- Drug uptake [23]: 1.41 %ID/cc
- Drug uptake [24]: 0.93 %ID/cc
- Drug uptake [25]: 0.64 %ID/cc
- Drug uptake [26]: 0.41 %ID/cc
- Drug uptake [27]: 0.34 %ID/cc
- Drug uptake [28]: 0.71 %ID/cc
- Drug uptake [29]: 0.3 %ID/cc
- Drug uptake [30]: 0.31 %ID/cc
- Drug uptake [31]: 3.28 %ID/cc
- Drug uptake [32]: 1.78 %ID/cc
- Drug uptake [33]: 2.01 %ID/cc
- Drug uptake [34]: 11.18 %ID/cc
- Drug uptake [35]: 5.25 %ID/cc
- Drug uptake [36]: 7.31 %ID/cc
- Drug uptake [37]: 2.41 %ID/cc
- Drug uptake [38]: 1.15 %ID/cc
- Drug uptake [39]: 1.13 %ID/cc
- Drug uptake [40]: 0.67 %ID/cc
- Drug uptake [41]: 0.38 %ID/cc
- Drug uptake [42]: 0.44 %ID/cc
